Results taken from ChEMBL document CHEMBL5108041, “Identification and validation of novel microtubule suppressors with an imidazopyridine scaffold through structure-based virtual screening and docking” (RSC Med Chem, 2022).
The source made the active and inactive calls. The calls are words filed in the database; no cut-off is given here.

Assays:
MCF7 [1] = test: Antiproliferative activity against human MCF7 cells assessed as cell growth inhibition incubated for 48 hr by MTT assay; settings: MCF7, 48 h
MCF7 [2] = test: Antiproliferative activity against human MCF7 cells assessed as cell growth inhibition at 10 uM incubated for 48 hr by MTT assay; format: functional
Method in brief: (§1)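 Cells in RPMI with 10% FBS, 1% pen/strep at 37 °C, 5% CO2. […] MTT 0.5 mg ml⁻¹ for 2 h, formazan dissolved in DMSO, A570; viability = OD treated/OD control × 100. Triplicate.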

MDA-MB-231 [3] = test: Antiproliferative activity against human MDA-MB-231 cells assessed as cell growth inhibition incubated for 48 hr by MTT assay; format: functional, cell-based
Method in brief: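 MTT titration: cells seeded 1×10^4/well for 24 h, then treated 48 h at 37 °C, 5% CO2 with 2.5, 5, 10, 20 μM. MTT 0.5 mg ml⁻¹ for 2 h, formazan in DMSO read at 570 nm; viability relative to 0.1% DMSO control. IC50 is the mean of three replicate experiments ± SD.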

A549 [4] = test: Antiproliferative activity against human A549 cells assessed as cell growth inhibition incubated for 48 hr by MTT assay; settings: A549, 48 h
A549 [5] = test: Antiproliferative activity against human A549 cells assessed as cell growth inhibition at 10 uM incubated for 48 hr by MTT assay; format: functional; method in brief: as §1
Tubulin = test: Inhibition of tubulin polymerization in human MCF7 cells by ELISA; format: cell-based
[6] = Antiproliferative activity against human F180 cells assessed as cell growth inhibition at 10 uM incubated for 48 hr by MTT assay; format: toxicity, cell-based; settings: f180, 48 h; method in brief: as §1
Tubulin (Sus scrofa) [7] = biological target: T1, Tubulin (Sus scrofa) (UniProt P02554+P02550); test: Inhibition of porcine Tubulin polymerization assessed as increase in AUC by measuring fluorescence at 15 uM incubated for 1 hr by fluorescence microscopy; format: protein assay
T1 sequence (P02550 whole entry, looked up): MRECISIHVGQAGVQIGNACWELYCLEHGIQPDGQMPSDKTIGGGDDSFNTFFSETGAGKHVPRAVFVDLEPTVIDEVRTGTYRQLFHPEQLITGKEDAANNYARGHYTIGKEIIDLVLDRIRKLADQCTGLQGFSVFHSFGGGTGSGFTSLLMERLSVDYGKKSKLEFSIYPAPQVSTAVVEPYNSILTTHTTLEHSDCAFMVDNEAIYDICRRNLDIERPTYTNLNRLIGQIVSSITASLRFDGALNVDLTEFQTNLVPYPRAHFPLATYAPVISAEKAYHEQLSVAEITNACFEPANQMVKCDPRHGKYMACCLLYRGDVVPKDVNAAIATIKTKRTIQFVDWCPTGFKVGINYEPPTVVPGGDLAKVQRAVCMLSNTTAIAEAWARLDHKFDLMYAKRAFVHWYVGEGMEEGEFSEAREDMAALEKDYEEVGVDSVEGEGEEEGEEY
T1 sequence (P02554 whole entry, looked up): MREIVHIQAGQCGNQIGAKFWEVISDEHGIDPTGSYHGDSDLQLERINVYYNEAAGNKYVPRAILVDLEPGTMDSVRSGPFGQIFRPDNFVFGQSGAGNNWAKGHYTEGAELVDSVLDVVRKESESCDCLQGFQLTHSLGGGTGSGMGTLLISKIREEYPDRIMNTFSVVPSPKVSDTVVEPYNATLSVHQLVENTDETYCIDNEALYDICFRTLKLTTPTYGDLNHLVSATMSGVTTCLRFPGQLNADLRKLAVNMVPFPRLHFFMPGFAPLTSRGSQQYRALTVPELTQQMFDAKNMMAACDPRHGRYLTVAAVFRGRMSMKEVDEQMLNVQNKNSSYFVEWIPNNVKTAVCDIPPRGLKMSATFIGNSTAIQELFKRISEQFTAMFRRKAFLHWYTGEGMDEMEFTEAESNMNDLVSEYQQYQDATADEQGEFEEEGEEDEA

MDA-MB-231 [8] = test: Antiproliferative activity against human MDA-MB-231 cells assessed as cell growth inhibition at 10 uM incubated for 48 hr by MTT assay; format: functional; method in brief: as §1
Tubulin (Homo sapiens) [9] = biological target: T2, Tubulin (Homo sapiens) (UniProt P68371+Q9H4B7+P0DPH7+P68366+Q13509+Q71U36+P04350+Q3ZCM7+P07437+P68363+Q9BQE3+Q6PEY2+Q13885+Q9BVA1+Q9BUF5); test: Inhibition of tubulin polymerization in human A549 cells assessed as inhibition of microtubule spindle formation with irregular morphology at 9 uM incubated for 24 hrs by immunofluorescence assay; format: cell-based
Method in brief: (§2)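 Fixed in 3.7% paraformaldehyde, permeabilised with 0.1% Triton X-100, blocked with 1% BSA 1 h, anti-β-tubulin mouse mAb overnight at 4 °C, Alexa Fluor 488 secondary, DAPI; fluorescence microscopy.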

Tubulin (Homo sapiens) [10] = biological target: T2, Tubulin (Homo sapiens); test: Inhibition of tubulin polymerization in human A549 cells assessed as inhibition of microtubule spindle formation with irregular morphology at 13 uM incubated for 24 hrs by immunofluorescence assay; format: cell-based; method in brief: as §2
Tubulin (Sus scrofa) [11] = biological target: T1, Tubulin (Sus scrofa); test: Inhibition of porcine Tubulin polymerization assessed as decrease in AUC by measuring fluorescence at 15 uM incubated for 1 hr by fluorescence microscopy; format: protein assay
Method in brief: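 Porcine tubulin at 2 mg ml⁻¹ in 80 mM PIPES, 2 mM MgCl₂, 0.5 mM EGTA pH 6.9, with 10 μM fluorescent reporter, 1 mM GTP and 15% glycerol, in a pre-warmed plate. […] Fluorescence (ex 360, em 450 nm) read once per min for 60 min at 37 °C. Area under the curve scored against the untreated control, taken as 100%.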

MCF7 [12] = test: Induction of apoptosis in human MCF7 cells assessed as Caspase-9 level at 6 uM incubated for 24 hrs by ELISA; format: functional
Method in brief: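 MCF-7 cells incubated with or without 6 μM for 24 h, washed in PBS, lysed; caspase-9 in lysates quantified by ELISA kit (ng ml⁻¹). Mean of three replicates ± SD.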

MCF7 [13] = test: Cell cycle arrest in human MCF7 assessed as accumulation at G1 phase at 6 uM incubated for 24 hrs by propidium iodide staining flow cytometry; format: functional
Method in brief: (§3)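 MCF-7 cells exposed to 6 μM for 24 h, DMSO vehicle control. Cells harvested, fixed in 70% ethanol on ice 15 min, then stained 1 h at room temperature with PI solution containing 0.1 mg mL⁻¹ RNaseA and 0.05% Triton X-100. DNA content read by flow cytometry; percentage of cells in each phase.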

MCF7 [14] = test: Cell cycle arrest in human MCF7 assessed as accumulation at pre G phase at 6 uM incubated for 24 hrs by propidium iodide staining flow cytometry; format: functional; method in brief: as §3
MCF7 [15] = test: Induction of apoptosis in human MCF7 cells assessed as Bax level at 6 uM incubated for 24 hrs by ELISA; format: functional
Method in brief: (§4)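 MCF-7 in RPMI1640 with 10% FBS, exposed to 6 μM for 24 h, lysed in cell extraction buffer, lysate diluted in standard diluent; Bax (pg ml⁻¹) and Bcl2 (ng ml⁻¹) measured by ELISA. Mean of three replicates ± SD.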

MCF7 [16] = test: Induction of apoptosis in human MCF7 cells assessed as early apoptotic cells at 6 uM incubated for 24 hrs by Annexin V-FITC/propidium iodide staining based flow cytometry (reference value: 0.55 %); format: functional
MCF7 [17] = test: Induction of apoptosis in human MCF7 cells assessed as late apoptotic cells at 6 uM incubated for 24 hrs by Annexin V-FITC/propidium iodide staining based flow cytometry (reference value: 0.17 %); format: functional
MCF7 [18] = test: Cell cycle arrest in human MCF7 assessed as accumulation at G2/M phase at 6 uM incubated for 24 hrs by propidium iodide staining flow cytometry; format: functional; method in brief: as §3
MCF7 [19] = test: Induction of apoptosis in human MCF7 cells assessed as Bcl-2 level at 6 uM incubated for 24 hrs by ELISA; format: functional; method in brief: as §4
MCF7 [20] = test: Cell cycle arrest in human MCF7 assessed as accumulation at S phase at 6 uM incubated for 24 hrs by propidium iodide staining flow cytometry; format: functional; method in brief: as §3
MCF7 [21] = test: Induction of apoptosis in human MCF7 cells assessed as necrotic cells at 6 uM incubated for 24 hrs by Annexin V-FITC/propidium iodide staining based flow cytometry (reference value: 0.76 %); format: functional
[22] = Homo sapiens, MDA-MB-231, 48 h, read-out: IC50

SMILES	IC50 (MCF7 [1])	inhibition at 10 µM (MCF7 [2])	IC50 (MDA-MB-231 [3]; [22])	IC50 (A549 [4])	inhibition at 10 µM (A549 [5])	IC50 (Tubulin)	Activity [6]	inhibition (Tubulin (Sus scrofa) [7])	inhibition at 10 µM (MDA-MB-231 [8])	further results
COc1ccc(C(=O)c2cn(CC(=O)Nc3ccc(F)cc3)c3cc(OC)c(OC)cc3c2=O)cc1	11 µM	50%	19.5 µM	9.4 µM	50%	12.8 µM	Toxic	Active	50%	inhibition (Tubulin (Homo sapiens) [9]): Active
COc1cc2c(=O)c(C(=O)c3ccc(F)cc3)cn(CC(=O)Nc3ccc(F)c(F)c3)c2cc1OC	12 µM	50%		13.2 µM	20%	13.1 µM	Toxic	Active	80%	inhibition (Tubulin (Homo sapiens) [10]): Active; IC50 (MDA-MB-231 [3]; time 48 hrs): 14.1 µM
COc1ccc(C2CC(O)=Nc3c2ncn3-c2cccc(C(F)(F)F)c2)cc1O (stereo not given)		50%			40%		Toxic		60%	inhibition (Tubulin (Sus scrofa) [11]): Active; Activity (MCF7 [12]): 13.7 ng/mL; Activity (MCF7 [13]): 53.91%; Activity (MCF7 [14]): 1.48%; Activity (MCF7 [15]): 207.6 pg/mL; Activity (MCF7 [16]): 5.96%; Activity (MCF7 [17]): 14.29%; Activity (MCF7 [18]): 3.38%; Activity (MCF7 [19]): 2.1 ng/mL; Activity (MCF7 [20]): 42.71%; Activity (MCF7 [21]): 7.11%
CC(=O)O[C@H]1C(=O)[C@@]2(C)[C@H]([C@H](OC(=O)c3ccccc3)[C@]3(O)C[C@H](OC(=O)[C@H](O)[C@@H](NC(=O)c4ccccc4)c4ccccc4)C(C)=C1C3(C)C)[C@]1(OC(C)=O)CO[C@@H]1C[C@@H]2O [PACLITAXEL]	0.0061 µM		0.0193 µM	0.015 µM						
CCOc1ccc(C2C3=C(CCCC3=O)Nc3c2c(C)nn3-c2nc(C)cc(C)n2)cc1OC (stereo not given)	23.2 µM	40%	> 23 µM	> 20 µM	40%		Toxic		40%	
